Columns and labels:
HeLa = assay: Antiproliferative activity against human HeLa cells incubated for 2 days by MTT assay; format: functional, cell-based; details: 48 h
Procedure, shortened: (§1)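 MTT assay. Cells seeded at 3 × 10³/well (HeLa, A549, HMEC-1, HEK-293) or 5 × 10³/well (HT-29, MCF-7) in their growth media with serial compound dilutions from 10 mM DMSO stocks. Incubated 2 days at 37 °C, 5% CO₂, then MTT added for 3 h and formazan dissolved in DMSO. A540 read and viability expressed versus untreated cells. IC₅₀ determined graphically; three independent experiments.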

[1] = biological target: Programmed cell death 1 ligand 1 (Homo sapiens) (UniProt Q9NZQ7); assay: Binding affinity to PDL1 (unknown origin) assessed as change in melting temperature at 100 uM by fluorescence based real time RT-PCR analysis
Sequence of Programmed cell death 1 ligand 1 (Homo sapiens) (Q9NZQ7 whole entry): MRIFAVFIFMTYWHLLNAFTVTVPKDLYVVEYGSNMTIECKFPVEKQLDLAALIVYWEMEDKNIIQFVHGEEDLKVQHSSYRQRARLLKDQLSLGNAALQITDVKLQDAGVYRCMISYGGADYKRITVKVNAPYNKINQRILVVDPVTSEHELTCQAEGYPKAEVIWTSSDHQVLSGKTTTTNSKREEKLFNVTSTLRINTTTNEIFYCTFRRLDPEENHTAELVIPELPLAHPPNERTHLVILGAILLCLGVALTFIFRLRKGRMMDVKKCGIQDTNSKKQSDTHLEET

A549 [2] = assay: Antiproliferative activity against human A549 cells incubated for 2 days by MTT assay; format: functional, cell-based; details: A549, 48 h; procedure, shortened: as §1
HT-29 [3] = assay: Antiproliferative activity against human HT-29 cells incubated for 2 days by MTT assay; format: functional, cell-based; details: HT-29, 48 h; procedure, shortened: as §1
HEK293 = assay: Antiproliferative activity against HEK293 cells incubated for 2 days by MTT assay; format: cell-based; details: Homo sapiens, HEK293, 48 h; procedure, shortened: as §1
A549 [4] = assay: Effect on VEGFR2 in human A549 cells assessed as membrane VEGFR2 level at 100 uM incubated for 24 hrs by flow cytometric analysis relative to control; format: functional
Procedure, shortened: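 A549 cells exposed 24 h to compound at 100 µM. Membrane VEGFR-2 stained on fixed cells with Alexa Fluor 647 anti-VEGFR-2; Triton X-100 permeabilization before fixation used for total VEGFR-2. Flow cytometry, % of DMSO control; mean ± SD of three experiments.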

[5] = biological target: Vascular endothelial growth factor receptor 2 (Homo sapiens) (UniProt P35968)
Sequence of Vascular endothelial growth factor receptor 2 (Homo sapiens) (P35968 whole entry): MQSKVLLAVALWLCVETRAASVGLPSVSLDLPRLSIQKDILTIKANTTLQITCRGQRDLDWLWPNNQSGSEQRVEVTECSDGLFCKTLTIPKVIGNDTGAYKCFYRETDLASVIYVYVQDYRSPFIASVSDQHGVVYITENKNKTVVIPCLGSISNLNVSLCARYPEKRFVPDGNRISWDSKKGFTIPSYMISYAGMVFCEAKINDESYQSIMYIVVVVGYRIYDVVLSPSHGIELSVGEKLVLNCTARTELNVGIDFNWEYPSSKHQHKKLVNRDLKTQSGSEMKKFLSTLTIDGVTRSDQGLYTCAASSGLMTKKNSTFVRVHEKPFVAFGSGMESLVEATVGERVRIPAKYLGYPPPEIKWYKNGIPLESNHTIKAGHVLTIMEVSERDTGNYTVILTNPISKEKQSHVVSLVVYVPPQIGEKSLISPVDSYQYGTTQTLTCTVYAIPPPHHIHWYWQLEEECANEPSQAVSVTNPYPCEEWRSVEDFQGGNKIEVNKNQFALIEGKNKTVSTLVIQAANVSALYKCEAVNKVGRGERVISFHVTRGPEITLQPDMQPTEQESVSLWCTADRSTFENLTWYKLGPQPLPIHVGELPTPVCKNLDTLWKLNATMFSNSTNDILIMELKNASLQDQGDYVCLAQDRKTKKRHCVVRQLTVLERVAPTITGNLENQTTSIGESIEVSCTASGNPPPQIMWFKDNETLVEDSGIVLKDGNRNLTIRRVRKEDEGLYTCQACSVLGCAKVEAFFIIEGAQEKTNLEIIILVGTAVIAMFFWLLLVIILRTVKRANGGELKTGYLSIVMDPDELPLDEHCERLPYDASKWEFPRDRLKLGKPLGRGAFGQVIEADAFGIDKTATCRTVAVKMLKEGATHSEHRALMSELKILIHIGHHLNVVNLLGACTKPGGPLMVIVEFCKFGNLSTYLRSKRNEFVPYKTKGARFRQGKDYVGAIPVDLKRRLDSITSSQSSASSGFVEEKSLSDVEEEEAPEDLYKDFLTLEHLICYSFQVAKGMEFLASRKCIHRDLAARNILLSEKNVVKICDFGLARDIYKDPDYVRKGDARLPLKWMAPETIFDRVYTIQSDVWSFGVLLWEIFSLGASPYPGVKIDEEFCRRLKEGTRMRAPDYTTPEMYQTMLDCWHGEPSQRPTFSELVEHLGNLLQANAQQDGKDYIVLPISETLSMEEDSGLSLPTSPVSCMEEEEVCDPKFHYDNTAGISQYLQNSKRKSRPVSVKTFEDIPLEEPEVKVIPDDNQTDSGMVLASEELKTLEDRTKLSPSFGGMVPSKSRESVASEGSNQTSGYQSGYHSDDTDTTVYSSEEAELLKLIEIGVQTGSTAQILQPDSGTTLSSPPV

HMEC-1 [6] = assay: Antiproliferative activity against HMEC1 cells incubated for 2 days by MTT assay; format: cell-based; details: Homo sapiens, HMEC-1, 48 h; procedure, shortened: as §1
HMEC-1 [7] = assay: Effect on VEGFR2 in HMEC1 cells assessed as membrane VEGFR2 level at 100 uM incubated for 24 hrs by flow cytometric analysis relative to control; format: functional, Homo sapiens
Procedure, shortened: (§2)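 HMEC-1 cells exposed 24 h to compound at 100 µM. Membrane VEGFR-2 measured on fixed cells stained with Alexa Fluor 647 anti-CD309; total VEGFR-2 measured after Triton X-100 permeabilization before fixation. Read by flow cytometry as % of DMSO control.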

MCF7 = assay: Antiproliferative activity against human MCF7 cells incubated for 2 days by MTT assay; format: functional, cell-based; details: MCF7, 48 h; procedure, shortened: as §1
A549 [8] = assay: Effect on VEGFR2 in human A549 cells assessed as total VEGFR2 level at 100 uM incubated for 24 hrs by flow cytometric analysis relative to control; format: functional
HMEC-1 [9] = assay: Effect on VEGFR2 in HMEC1 cells assessed as total VEGFR2 level at 100 uM incubated for 24 hrs by flow cytometric analysis relative to control; format: functional, Homo sapiens; procedure, shortened: as §2
A549 [10] = assay: Immunomodulatory activity in human A549 cells assessed as reduction in PD-L1 expression level at 100 uM incubated for 24 hrs by ELISA relative to control; format: functional; parameters: scale not given: the % may be the effect or the level left
Procedure, shortened: (§3)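 A549 cells (3·10⁵/well) treated 24 h with compound; final concentration 100 µM for some compounds and 15 µM for others per table footnote. Lysates protein-normalized by Bradford, and PD-L1 and c-Myc quantified by commercial ELISA kits as % of DMSO-treated cells. Mean ± SD of three experiments.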

HMEC-1 [11] = assay: Antiangiogenic activity against HMEC1 cells assessed as inhibition of tube formation incubated for 20 hrs by matrigel based tube formation assay; format: functional, Homo sapiens
Procedure, shortened: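 HMEC-1 cells in EGM-2MV medium seeded at 2 x 10⁴ cells/well on Matrigel (10 mg/mL, gelled 30 min at 37°C) and attached for 30 min. Compounds were added at different concentrations and tube formation was assessed after 20 h at 37°C. The minimum concentration at which inhibition began was reported. Data representative of three experiments.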

A549 [12] = assay: Antiproliferative activity against human A549 cells at 200 uM incubated for 24 hrs in presence of Jurkat T cells by trypan blue staining based Neubauer chamber method relative to control; format: functional
Procedure, shortened: (§4)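 Co-culture of 5 × 10⁴ tumor cells/well with 2 × 10⁵ PD-1-expressing Jurkat T cells in 1.5 mL, treated 24 h with compound at 200 µM. Supernatant discarded; tumor cells trypsinized, stained with trypan blue and living cells counted in a Neubauer chamber. Proliferation inhibition (%) attributable to Jurkat presence reported; representative of three experiments.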

A549 [13] = assay: Immunomodulatory activity in human A549 cells assessed as reduction in c-Myc expression level at 100 uM incubated for 24 hrs by ELISA relative to control; format: functional; parameters: scale not given: the % may be the effect or the level left; procedure, shortened: as §3
HT-29 [14] = assay: Antiproliferative activity against human HT-29 cells at 200 uM incubated for 24 hrs in presence of Jurkat T cells by trypan blue staining based Neubauer chamber method relative to control; format: functional; procedure, shortened: as §4
A549 [15] = assay: Effect on VEGFR2 in human A549 cells assessed as membrane VEGFR2 level at 10 uM incubated for 24 hrs by flow cytometric analysis relative to control; format: functional
Procedure, shortened: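 A549 cells incubated 24 h with compound at 10 µM. Membrane VEGFR-2 (fixed cells) and total VEGFR-2 (permeabilized or lysate) stained with Alexa Fluor 647 anti-CD309 and quantified by flow cytometry relative to DMSO control; mean ± SD of three experiments.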

A549 [16] = assay: Induction of apoptosis in human A549 cells assessed as apoptotic cells at 100 uM incubated for 24 hrs by FITC-Annexin V staining based flow cytometric analysis (reference value: 20%); format: functional
A549 [17] = assay: Effect on VEGFR2 in human A549 cells assessed as total VEGFR2 level at 10 uM incubated for 24 hrs by flow cytometric analysis relative to control; format: functional

SMILES | IC50 (HeLa) | ΔTm [1] | IC50 (A549 [2]) | IC50 (HT-29 [3]) | IC50 (HEK293) | Activity (A549 [4]) | ΔTm [5] | IC50 (HMEC-1 [6]) | Activity (HMEC-1 [7]) | IC50 (MCF7) | Activity (A549 [8]) | Activity (HMEC-1 [9]) | Activity (A549 [10]) | MAC (HMEC-1 [11]) | Activity (A549 [12]) | Activity (A549 [13]) | Activity (HT-29 [14]) | Activity (A549 [15]) | Activity (A549 [16]) | Activity (A549 [17])
COc1ccc(Cc2cn(CCNC(=O)Nc3cccc(Br)c3)nn2)cc1 | > 200 µM | 0.79 °C | > 200 µM | > 200 µM | > 200 µM | 98% | 7.34 °C | > 200 µM | 79% | > 200 µM | 80% | 78% | 80% | – | – | – | – | – | – | –
COc1ccc(Cc2cn(CCNC(=O)Nc3cccc(Cl)c3)nn2)cc1 | > 200 µM | 1.89 °C | > 200 µM | > 200 µM | > 200 µM | 95% | 7.34 °C | > 200 µM | 74% | > 200 µM | 86% | 81% | 70% | 50 µM | 49% | 60% | 76% | – | – | –
COc1ccc(Cc2cn(CCNC(=O)Nc3ccccc3)nn2)cc1 | > 200 µM | 2.1 °C | > 200 µM | > 200 µM | > 200 µM | – | 10.5 °C | > 200 µM | 97% | > 200 µM | – | 105% | 83% | – | – | – | – | – | – | –
COc1ccc(/C=C\c2cccc(NC(=O)Nc3cccc(Cl)c3)c2)cc1 | 10.5 µM | – | 38 µM | 20 µM | 5 µM | – | – | 32.9 µM | – | 37.2 µM | – | – | 92% | 10 µM | – | – | – | 102% | 17% | 186%
COc1ccc(/C=C\c2cccc(NC(=O)Nc3ccc(Cl)cc3)c2)cc1 | 8 µM | – | 29 µM | 33 µM | 20 µM | – | – | 33 µM | – | 17 µM | – | – | 75% | 1 µM | – | – | – | 118% | 69% | 100%
COc1ccc(Cc2cn(CCNC(=O)Nc3ccc(Br)cc3)nn2)cc1 | > 200 µM | 8.74 °C | > 200 µM | > 200 µM | > 200 µM | 70% | 2.61 °C | > 200 µM | 40% | > 200 µM | 61% | 55% | >100% | – | – | – | – | – | – | –
CCN(CC)CCNC(=O)c1c(C)[nH]c(/C=C2\C(=O)Nc3ccc(F)cc32)c1C [SUNITINIB] | 7.8 µM | – | 11 µM | 3.8 µM | 5 µM | – | – | 7 µM | – | 0.08 µM | – | – | – | 3 µM | – | – | – | – | 56% | –
COc1ccc(CCc2cccc(NC(=O)Nc3cccc(Cl)c3)c2)cc1 | 16.5 µM | 5.2 °C | > 200 µM | 14 µM | 5.3 µM | – | 4.1 °C | 50 µM | – | 8.2 µM | – | – | 51% | 10 µM | – | 51% | – | 97% | 95% | 98%

— ChEMBL document CHEMBL4346668, “Novel multitarget inhibitors with antiangiogenic and immunomodulator properties” (Eur J Med Chem, 2019)
